According to ChEMBL document CHEMBL1143777, “Synthesis of some bioactive 2-bromo-5-methoxy-N'-[4-(aryl)-1,3-thiazol-2-yl]benzohydrazide derivatives” (2007):
≈ marks a conversion by molar mass, not a printed value.

Experiments:
[1] = tested on: Staphylococcus aureus; assay: Antibacterial activity against Staphylococcus aureus by disc diffusion method; type: functional
[2] = tested on: Talaromyces marneffei; assay: Antifungal activity against Penicillium marneffei by serial plate dilution method; type: functional
[3] = tested on: Trichophyton benhamiae; assay: Antifungal activity against Trichophyton mentagrophytes by serial plate dilution method; type: functional, Arthroderma benhamiae
[4] = tested on: Aspergillus fumigatus; assay: Antifungal activity against Aspergillus fumigatus by serial plate dilution method; type: functional
[5] = tested on: Mus musculus; assay: Analgesic activity against acetic acid-induced writhing in Swiss Albino mouse assessed as protection at 50 mg/kg, po; type: functional
Outline: (§1)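 Mice were dosed with the test agent or diclofenac sodium (2.5 mg/kg). One hour later, writhing was induced by ip injection of 0.6% acetic acid in distilled water at 10 ml/kg. Writhes were counted for 15 min right after the acetic acid injection, and percentage protection was calculated.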

[6] = tested on: Pseudomonas aeruginosa; assay: Antibacterial activity against Pseudomonas aeruginosa by disc diffusion method; type: functional
[7] = tested on: Aspergillus flavus; assay: Antifungal activity against Aspergillus flavus by serial plate dilution method; type: functional
[8] = tested on: SF-268; assay: Antiproliferative activity against SF268 cells assessed as growth at 100 uM after 48 hrs; type: functional; details: Homo sapiens, SF-268, 48 h; read-out: Activity
Outline: (§2)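 This was the NCI primary three-cell-line, one-dose screen (lung NCI-H, breast MCF-7, CNS SF-268). Cells were inoculated on preincubated microtiter plates, and the agent was added at a single concentration. Cultures were incubated for 48 h. The endpoint was determined with sulphorhodamine B protein staining, with negative growth values indicating cell kill.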

[9] = tested on: Klebsiella pneumoniae; assay: Antibacterial activity against Klebsiella pneumoniae by disc diffusion method; type: functional
[10] = tested on: MOLT-4; assay: Antiproliferative activity against MOLT4 cells after 48 hrs; type: functional; details: Homo sapiens, MOLT-4, 48 h
Outline: (§3)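 This was the NCI 60-cell-line panel (lung, colon, melanoma, renal, ovarian, CNS, leukemia), with compounds tested over a five-dose range.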

[11] = tested on: RPMI-8226; assay: Antiproliferative activity against RPMI8226 cells after 48 hrs; type: functional; details: Homo sapiens, RPMI-8226, 48 h; outline: as §3
[12] = tested on: SR; assay: Antiproliferative activity against SR cells after 48 hrs; type: functional; details: Homo sapiens; outline: as §3
[13] = Antiproliferative activity against NCI-H cells assessed as growth at 100 uM after 48 hrs; type: functional; details: Homo sapiens, read-out: Activity; outline: as §2
[14] = tested on: MCF7; assay: Antiproliferative activity against MCF7 cells assessed as growth at 100 uM after 48 hrs; type: functional; details: Homo sapiens, MCF7, 48 h; read-out: Activity; outline: as §2
[15] = tested on: Escherichia coli; assay: Antibacterial activity against Escherichia coli by disc diffusion method; type: functional
[16] = tested on: Mus musculus; assay: Analgesic activity against acetic acid-induced writhing in Swiss Albino mouse assessed as protection at 2.5 mg/kg, po; type: functional; outline: as §1
[17] = read-out: LC50 (the source's name)

| Compound | MIC [1] [µg/mL] | MIC [2] [µg/mL] | MIC [3] [µg/mL] | MIC [4] [µg/mL] | Activity [5] [%] | MIC [6] [µg/mL] | MIC [7] [µg/mL] | growth at 100 µM [8] [%] | MIC [9] [µg/mL] | growth at 100 µM [13] [%] | growth at 100 µM [14] [%] | further results |
| --- | --- | --- | --- | --- | --- | --- | --- | --- | --- | --- | --- | --- |
| COc1ccc(Br)c(C(=O)NNc2nc(-c3cc4cc(Br)ccc4oc3=O)cs2)c1 | 50 (≈ 90.7 µM) | 12.5 (≈ 22.7 µM) | 12.5 (≈ 22.7 µM) | 10 (≈ 18.1 µM) | 50 | – | – | – | – | – | – | – |
| COc1ccc(Br)c(C(=O)NNc2nc(-c3ccc(Cl)cc3)cs2)c1 | – | – | 50 (≈ 114 µM) | – | 43.75 | 50 (≈ 114 µM) | 50 (≈ 114 µM) | – | – | – | – | – |
| COc1ccc(-c2csc(NNC(=O)c3cc(OC)ccc3Br)n2)cc1 | – | – | – | 50 (≈ 115 µM) | 25 | 50 (≈ 115 µM) | – | – | – | – | – | – |
| COc1ccc(Br)c(C(=O)NNc2nc(-c3ccc(O)c(C(N)=O)c3)cs2)c1 | 12.5 (≈ 27 µM) | 12.5 (≈ 27 µM) | 12.5 (≈ 27 µM) | 12.5 (≈ 27 µM) | 56.25 | – | 60 (≈ 130 µM) | 55 | 12.5 (≈ 27 µM) | 17 | 19 | GI50 [10]: 22.6 µM; TGI [10]: 57 µM; CC50 [10, 17]: ≥ 100 µM; GI50 [11]: 27.9 µM; TGI [11]: 92.5 µM; CC50 [11, 17]: ≥ 100 µM; GI50 [12]: 29.8 µM; TGI [12]: ≥ 100 µM; CC50 [12, 17]: ≥ 100 µM |
| COc1ccc(Br)c(C(=O)NNc2nc(-c3ccc(O)c(O)c3)cs2)c1 | 50 (≈ 115 µM) | – | – | 50 (≈ 115 µM) | 12.5 | 6.25 (≈ 14.3 µM) | 12.5 (≈ 28.7 µM) | 111 | 12.5 (≈ 28.7 µM) | 101 | 86 | MIC [15]: 50 µg/mL (≈ 115 µM) |
| COc1ccc(Br)c(C(=O)NNc2nc(-c3ccnc(Cl)c3)cs2)c1 | – | 12.5 (≈ 28.4 µM) | 12.5 (≈ 28.4 µM) | 12.5 (≈ 28.4 µM) | 37.5 | – | 50 (≈ 114 µM) | 111 | 50 (≈ 114 µM) | 95 | 87 | – |
| COc1ccc(Br)c(C(=O)NNc2nc(-c3cc4ccccc4oc3=O)cs2)c1 | 50 (≈ 106 µM) | 12.5 (≈ 26.5 µM) | – | – | 37.5 | – | – | – | – | – | – | MIC [15]: 50 µg/mL (≈ 106 µM) |
| COc1ccc(Br)c(C(=O)NNc2nc(-c3ccccc3)cs2)c1 | – | – | – | – | 12.5 | – | – | – | – | – | – | – |
| O=C([O-])Cc1ccccc1Nc1c(Cl)cccc1Cl.[Na+] [DICLOFENAC SODIUM] | – | – | – | – | – | – | – | – | – | – | – | Activity [16]: 62.5% |
| CCC(C)n1ncn(-c2ccc(N3CCN(c4ccc(OC[C@H]5CO[C@](Cn6cncn6)(c6ccc(Cl)cc6Cl)O5)cc4)CC3)cc2)c1=O (stereo not given in full) [ITRACONAZOLE] | – | < 16 | < 16 | < 16 | – | – | < 16 | – | – | – | – | – |
